Screening results deposited in PubChem BioAssay by several laboratories.
Only some compounds are listed: those with a hit (about 12% of all), similar ones and a draw of the others.
ABCG2 block: human ABCG2 inhibition, ABCB1 as counter-screen; Q9UNQ0; IgMXP3 cells, JC-1 efflux, flow cytometry; AID 1325; inhibition, % at 6.6 µM; 190,000 tested, 0.1% active;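 active = inhibition above 80%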
Target sequence (Q9UNQ0 whole entry, looked up): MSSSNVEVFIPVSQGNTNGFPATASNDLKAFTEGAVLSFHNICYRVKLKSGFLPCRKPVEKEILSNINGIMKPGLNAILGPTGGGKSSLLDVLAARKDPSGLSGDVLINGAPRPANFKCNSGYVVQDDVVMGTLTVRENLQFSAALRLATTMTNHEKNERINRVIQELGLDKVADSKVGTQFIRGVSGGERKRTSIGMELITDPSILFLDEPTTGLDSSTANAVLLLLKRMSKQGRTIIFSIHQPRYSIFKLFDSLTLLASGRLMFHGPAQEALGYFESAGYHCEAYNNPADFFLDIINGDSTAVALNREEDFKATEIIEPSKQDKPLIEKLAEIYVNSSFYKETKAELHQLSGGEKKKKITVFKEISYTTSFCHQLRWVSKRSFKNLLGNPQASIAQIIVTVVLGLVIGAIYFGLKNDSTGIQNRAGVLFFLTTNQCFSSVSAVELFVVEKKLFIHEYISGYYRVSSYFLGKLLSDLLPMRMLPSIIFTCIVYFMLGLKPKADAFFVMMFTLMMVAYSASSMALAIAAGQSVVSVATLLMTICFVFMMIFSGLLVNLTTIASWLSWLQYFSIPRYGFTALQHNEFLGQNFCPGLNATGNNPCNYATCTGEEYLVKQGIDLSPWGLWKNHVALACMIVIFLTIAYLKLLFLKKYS
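Measure – % inhibition of efflux relative to nicardipine and DMSO · Test system – ABCG2 IgMXP3 and barcoded ABCB1 CCRF-Adr cell mix · Control set – nicardipine as high control, DMSO as low control · Compound – one concentration, 6.6 µM final · Signal – flow cytometry of retained JC-1 fluorescence · Timing – 10 min exposure at 25 °C with rotation, no wash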
ABCB1 inh: human ABCB1 inhibition, ABCG2 as counter-screen; 190,000 tested, 0.067% active; inhibition, % at 6.6 µM; CCRF-Adr cells, JC-1 efflux, flow cytometry; P08183; AID 1326; in the data active = inhibition above about 40%;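 note: higher value means more JC-1 retained so stronger ABCB1 efflux block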
Lmaj promast: Leishmania major promastigote growth inhibition; Leishmania major promastigotes, resazurin fluorescence viability; inhibition, % at 10 µM; 200,000 tested, 9% active; in the data active = inhibition above about 50%;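 note: promastigotes grown with compound for 44 hours at 28 °C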
RAM inhibit: blocks the yeast RAM network; inhibition, % at 50 µM; S. cerevisiae dse1pr::URA3 reporter, 5-FOA growth OD615, 2 d; analog-sensitive cbk1-as2 kinase mutant strain; 190,000 tested, 1.8% active;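 active = inhibition above a set limit, 3 SD over mean compound inhibition, cut at about 8.4% in these data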;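 note: inhibition rescues growth on 5-FOA so higher OD means more RAM inhibition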
WT yeast gro inh: growth inhibition of WT yeast, mitochondrial fusion screen; mitochondrial fusion phenotypic screen, WT strain; inhibition, % at 10 µM; 190,000 tested, 2.1% active; AID 1362; in the data active = inhibition above about 58%; tested in S. cerevisiae
Numbers stand for hits; i = inactive; nt = no result shown.

SMILES	ABCG2 block	ABCB1 inh	Lmaj promast	RAM inhibit	WT yeast gro inh
CC1CCN(c2ccc(/C=C(\C#N)c3nn(-c4ccccc4)c(N)c3C#N)cc2[N+](=O)[O-])CC1	i	i	95.2	i	i
CCc1c(C)sc(NC(=O)Cn2nc(C)c([N+](=O)[O-])c2C)c1C(N)=O	i	i	i	i	i
C=CCN1C(=Nc2cccnc2)SCC1(O)c1ccc(C)cc1 (stereo not drawn)	i	i	61	i	i
CSc1ccc(/C=C(\C(=O)O)c2ccc(S(=O)(=O)N3CCCCC3)s2)cc1	i	i	i	10	i
Nc1cc(N)cc(C(=O)OCC(=O)Nc2cc(S(=O)(=O)N3CCCCC3)ccc2Cl)c1	i	i	i	i	i
CCOc1ccc(NC(=S)N(CCc2c(C)[nH]c3ccc(C)cc23)Cc2ccco2)cc1	i	i	73	i	67
COc1ccc(OC)c(NC(=O)CSc2nc(C)cs2)c1	i	i	i	i	i
S=C(Nc1ccc(Cl)cc1Cl)NC1CCN(Cc2ccccc2)CC1	i	i	92	i	i
O=C(CNC(=O)c1ccccc1)N/N=C/c1cc(Br)ccc1O	i	i	80	i	i
O=S(=O)(c1ccc(Cl)s1)N1CCC(Cc2ccccc2)CC1	i	i	i	8.9	i
Cc1cc(Cl)ccc1OC(C)C(=O)NCCCn1ccnc1 (stereo not drawn)	i	i	i	i	i
CC(=O)N1C(=O)C2(C(C#N)=C(N)Oc3c2c(C)nn3-c2ccccc2)c2ccccc21 (stereo not drawn)	i	i	i	i	i
Cc1cc(C)nc(NC(N)=NCCc2c[nH]c3ccccc23)n1	i	i	78.2	i	i
Cc1cccc(C(C)C)c1NC(=O)CN(C)Cc1cccc(F)c1	i	i	72	i	i
O=C(O)C1CCCN1S(=O)(=O)c1cccc2nsnc12 (stereo not drawn)	i	i	i	i	i
CCOc1ccc(NC(=O)c2nsc(Cl)c2Cl)cc1	i	i	i	i	i
COP(=O)(OC)c1nc(-c2cccc3ccccc23)oc1NCCc1ccccc1	i	i	71	i	i
CCN(c1ccccc1)c1nc2ccsc2c(=O)s1	i	i	i	8.5	i
CN1CCCC2(CCCN(Cc3nc(Cc4cccc(C(F)(F)F)c4)no3)C2)C1 (stereo not drawn)	i	i	i	i	i
CCOc1cc(C(=O)Nc2ccc(NC(C)=O)cc2)ccc1OCC(=O)N1CCCCC1	i	i	i	i	i
CC(C)CCSc1nc(N)c(C#N)cc1C#N	i	i	76	i	i
COc1ccc(C(C(=O)NC2CCCC2)N(Cc2ccccc2)C(=O)c2nsc(Cl)c2Cl)cc1 (stereo not drawn)	i	i	i	i	63
Cc1ccc2cc(C(c3nnnn3CC3CCCO3)N3CCc4ccccc4C3)c(=O)[nH]c2c1 (stereo not drawn)	i	i	93.1	i	i
COC(=O)c1ccc(N)c(N=CC2=C(O)CC(C)(C)CC2=O)c1	i	i	i	i	i
COc1cc(NC(=O)c2cc3c(Cl)nc4ccccc4c3s2)cc(OC)c1OC	i	i	56.8	i	i
SMILES	ABCG2 block	ABCB1 inh	Lmaj promast	RAM inhibit	WT yeast gro inh
CCOC(=O)N1CCC(N(CCN(C)C)C(=S)Nc2cccc(OC)c2)CC1	i	i	i	i	i
Cc1cnc(NC(=O)c2cc3c(C)nn(Cc4ccccc4Cl)c3s2)s1	i	i	60	i	i
COc1ccc(C(C)=O)cc1CSc1nnc(Nc2ccc(C)cc2C)s1	i	i	i	i	61
CS(=O)(=O)N(CC(=O)Nc1ccc(S(=O)(=O)N2CCOCC2)cc1)c1cccc(F)c1	i	i	i	i	i
CCOC(=O)c1cc(-c2ccc(OC)cc2)n(CCC(=O)NC2CCN(Cc3ccccc3)CC2)c1C	i	i	84	i	i
Cc1cccc(NC(=S)NC(=O)c2ccco2)n1	i	i	i	i	i
COC(=O)c1c(NC(=O)CN2CCC3(O)CCCCC3C2c2ccccc2OC)sc(C)c1C (stereo not drawn)	i	i	i	i	73.3
CCOC(=O)c1sc2nc(CC(=O)OC)nc(NCc3ccco3)c2c1C	i	i	i	10.7	i
CCOC(=O)c1c(NC(=S)Nc2ccc(OC)cc2)sc2c1CCC2	i	i	i	i	i
C/C(=N\Nc1ccc([N+](=O)[O-])cc1)c1ccc(O)cc1	i	i	i	i	i
CC(C)(CNS(=O)(=O)c1ccc(Cl)cc1)N1CCCCC1	i	i	81.3	i	i
Cc1cc(C)n(CC(O)Cn2c3ccccc3c3ccccc32)n1 (stereo not drawn)	i	i	i	i	i
CCCN1C(=O)/C(=C/c2c(NCCCOCC)nc3c(C)cccn3c2=O)SC1=S	i	68.3	i	i	i
Cc1nnc2n(CCc3ccccc3)c(=O)c3c4c(sc3n12)CCCC4	nt	nt	i	nt	nt
Cc1cc2ccccc2n1CCNC(=O)C(C)C	i	i	i	i	i
COC(=O)C1=C(C)N(c2cc(Cl)cc(Cl)c2)C(=O)C1	i	i	87	i	i
CC1CCCC(C)N1/N=C/C=C/c1ccccc1[N+](=O)[O-] (stereo not drawn)	i	i	i	i	i
Cc1ncc(CN2CCN(CCc3ccccc3)C(CCO)C2)s1 (stereo not drawn)	i	i	63	i	i
O=C(OCc1nc2ccc(Cl)cc2n1CCO)c1ccc(O)cc1	i	i	54	i	i
Fc1ccc(N2CCN(C3=Nc4cccc5cccc3c45)CC2)cc1	i	i	98.0	i	59.0
O=C(COC(=O)C1(c2ccc(Cl)cc2)CCCC1)Nc1ncc(C(F)(F)F)cc1Cl	i	i	i	8.9	68.5
COc1ccc(OC)c(S(=O)(=O)Nc2ccc(O)c3ccccc23)c1	i	i	99.9	i	61.9
Cc1cc(OCCCCn2ccnc2)cc(C)c1Cl	i	i	99	i	76
CC(=O)c1cccc(NC(=S)NC(=O)c2cccc(C)c2)c1	i	i	51	i	i
COc1ccc(Nc2nnc(SCC3CCCCO3)s2)cc1 (stereo not drawn)	i	i	i	i	i
SMILES	ABCG2 block	ABCB1 inh	Lmaj promast	RAM inhibit	WT yeast gro inh
NC(=S)n1[nH]c(-c2ccc([N+](=O)[O-])cc2)c(N=Nc2cccc([N+](=O)[O-])c2)c1=O	i	i	i	i	i
N=C1C(c2nc3ccccc3c(=O)[nH]2)=C(O)CN1CCc1ccccc1	i	i	60	i	i
COCCNC(=S)N(CCc1c(C)[nH]c2ccc(C)cc12)Cc1ccco1	i	i	i	i	i
O=C(N/N=C/c1c[nH]c2ccccc12)c1ccncc1	i	i	56	i	i
COc1cc2cc(CN(Cc3cccnc3)C(=O)Nc3ccccc3F)c(=O)[nH]c2cc1OC	i	i	i	i	i
Cc1cc(N)ccc1-n1c(C)ccc1C	i	i	i	i	i
